Only some compounds are listed: those with a hit (about 2.5% of all), similar ones and a draw of the others.
SENP8 block-1: inhibitors of human SENP8 protease; purified SENP8, Z-RLRGG-aminoluciferin cleavage, luminescence; 330,000 compounds, 1.2% hits; AID 2540; inhibition, % at 10 µM; Q96LD8; in the data active means inhibition above about 50%
Target sequence (Q96LD8 whole entry, looked up): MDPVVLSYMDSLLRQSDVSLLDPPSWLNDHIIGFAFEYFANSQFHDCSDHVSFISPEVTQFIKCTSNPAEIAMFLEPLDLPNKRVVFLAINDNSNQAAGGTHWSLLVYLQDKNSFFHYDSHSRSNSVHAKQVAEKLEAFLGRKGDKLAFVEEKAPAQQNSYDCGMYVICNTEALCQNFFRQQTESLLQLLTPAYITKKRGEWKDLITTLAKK
SENP7 inh: SENP7 protease inhibition. recombinant SENP7, Z-RLRGG-aminoluciferin luminescence, 40 min. 330,000 compounds, 1.5% hits. inhibition, % at 5 µM. Q9BQF6;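 active means inhibition above about 50% at the single test dose, limit read from the data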;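 further: plate controls were DMSO with enzyme for no effect and no enzyme buffer wells for full effect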
SENP6 inh: SENP6 protease inhibition | Q9GZR1 | Recombinant SENP6 catalytic domain, aminoluciferin luminescence | inhibition, % at 10 µM | 330,000 compounds, 1.8% hits;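 active means inhibition above about 50% at the single tested dose, limit read from the data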;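 further: plate controls were DMSO wells with enzyme for no effect and DMSO wells lacking enzyme for full effect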
SENP1 inh: blocks the human SENP1 SUMO protease catalytic domain. Q9P0U3. recombinant SENP1 catalytic domain, CyPet-SUMO1-YPet FRET cleavage. inhibition, % at 10 µM. 360,000 compounds, 0.21% hits;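 active means inhibition at least 30% at 10 µM, raw YFP signal under a set limit, fluorescence ratio 0.5 to 1.5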;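 further: 0% = enzyme with DMSO and 100% = no enzyme wells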
Target sequence (Q9P0U3 419-644 limits assumed): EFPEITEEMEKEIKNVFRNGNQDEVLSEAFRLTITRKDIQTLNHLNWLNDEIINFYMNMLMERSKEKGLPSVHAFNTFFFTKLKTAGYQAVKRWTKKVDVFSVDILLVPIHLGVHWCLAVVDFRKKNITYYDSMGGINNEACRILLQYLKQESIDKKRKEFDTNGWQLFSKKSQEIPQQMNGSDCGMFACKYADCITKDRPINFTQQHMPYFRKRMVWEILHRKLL
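Test system: hSENP1 catalytic domain, recombinant; Amount: 20 pM final SENP1 enzyme; Medium: Tris pH 8 buffer plus EDTA, NaCl, BME, BSA, NP40, catalase; Schedule: 50 min enzyme reaction, room temperature, light-protected; Technique: FRET fluorescence in CFP and YFP emission channels; Controls: no-enzyme wells low, DMSO-plus-enzyme wells high control.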
SENP8 block-2: inhibitors of human SENP8 protease; recombinant SENP8, Nedd8 substrate fluorescence; 360,000 compounds, 0.64% hits; inhibition, % at 20 µM; AID 602440; in the data active means inhibition mostly above about 40%, no sharp cut-off; inactive means mostly below about 27%
SENP1 conf: confirmation of human SENP1 SUMO protease inhibitors. shares compounds with SENP1 inh. recombinant SENP1, CyPet-SUMO1-YPet FRET cleavage. inhibition, % at 10 µM. 520 compounds, 34% hits. AID 651678; in the data active means inhibition mostly above about 35%, no sharp cut-off; inactive means mostly below about 32%;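 further: 0% = enzyme with DMSO and 100% = no enzyme control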
SENP1 kinetic: SENP1 (human) inhibition, kinetic confirmation | shares compounds with SENP1 inh | recombinant SENP1, CyPet-SUMO1-YPet FRET kinetic cleavage | inhibition, % at 10 µM | 520 compounds, 26% hits | AID 651690; in the data active means inhibition mostly above about 32%, no sharp cut-off; inactive means mostly below about 29%;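 further: 0% = DMSO with enzyme and 100% = no enzyme substrate only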
Active calls of the source: *; ! = not active in a repeat.

What do the screens show for `CC(=O)Oc1ccc(/C=N/NS(=O)(=O)c2ccccc2)cc1`?
SENP8 block-1: 5; SENP7 inh: 4; SENP6 inh: 8; SENP1 inh: -1; SENP8 block-2: 16

Results for COc1ccc(NC(=O)c2cccc(NC(=O)c3ccccc3)c2)cc1 ?
SENP8 block-1: 5; SENP7 inh: 10; SENP6 inh: 10; SENP1 inh: 1; SENP8 block-2: 7

What do the screens show for `Cc1cc(-c2ccccc2)nc(=O)[nH]1`?
SENP8 block-1: -10; SENP7 inh: -6; SENP6 inh: 0; SENP1 inh: 35*; SENP8 block-2: -16; SENP1 conf: 1; SENP1 kinetic: 13

How did COc1cc([C@H]2c3c(cc(OC)c(O)c3OC)C[C@@H](CO)[C@@H]2CO[C@@H]2O[C@H](CO)[C@@H](O)[C@H](O)[C@H]2O)cc(OC)c1O do in these assays?
SENP8 block-1: -8; SENP7 inh: 7; SENP6 inh: -10; SENP1 inh: 40*; SENP8 block-2: -3; SENP1 conf: 33*; SENP1 kinetic: 22

Results for O=C(N/N=C/c1cccnc1)c1cccc(Br)c1 ?
SENP8 block-1: -3; SENP7 inh: 24; SENP6 inh: -24; SENP1 inh: 31*; SENP8 block-2: 4; SENP1 conf: -11; SENP1 kinetic: -8

Results for CN1Cc2c(N)cccc2C(c2ccccc2)C1 (stereo not given) ?
SENP8 block-1: 1; SENP7 inh: 7; SENP6 inh: 6; SENP1 inh: 74*!; SENP8 block-2: 30; SENP1 conf: 67*; SENP1 kinetic: 45*

What do the screens show for `CCOc1cc(/C=C2\SC(=S)N(NS(=O)(=O)c3ccccc3)C2=O)ccc1O`?
SENP8 block-1: 42; SENP7 inh: -3; SENP6 inh: 46; SENP1 inh: 82*; SENP8 block-2: 39; SENP1 conf: 124*; SENP1 kinetic: 70*

What do the screens show for `CCOc1cc(/C=C2\SC(=O)N=C2N)ccc1O`?
SENP8 block-1: -12; SENP7 inh: -8; SENP6 inh: -33; SENP1 inh: 31*; SENP8 block-2: 5; SENP1 conf: 61*; SENP1 kinetic: 46*

Results for Cn1c(=O)[nH]c2nc[nH]c2c1=O ?
SENP8 block-1: -4; SENP7 inh: 4; SENP6 inh: 9; SENP1 inh: -3; SENP8 block-2: 13

What do the screens show for `CCCNC(=O)COc1ccc(-c2nn(C)c(=O)c3ccccc23)cc1`?
SENP8 block-1: 4; SENP7 inh: -2; SENP6 inh: 4; SENP1 inh: -1; SENP8 block-2: 0

What do the screens show for `NC(=O)C[n+]1cccc2ccccc21`?
SENP8 block-1: -6; SENP7 inh: 17; SENP6 inh: -22; SENP1 inh: 39*; SENP8 block-2: -61; SENP1 conf: 9; SENP1 kinetic: 9

What do the screens show for `Cc1ccc(-c2ccc(SCC(=O)N3CCN(c4ccccc4)CC3)nn2)cc1`?
SENP8 block-1: -1; SENP7 inh: 5; SENP6 inh: 2; SENP1 inh: 32*; SENP8 block-2: 12; SENP1 conf: 9; SENP1 kinetic: 13

What do the screens show for `O=[N+]([O-])c1c(Nc2ccccc2O)cc(N2CCOCC2)c2nonc12`?
SENP8 block-1: 5; SENP7 inh: 12; SENP6 inh: 1; SENP1 inh: -26; SENP8 block-2: -392

What do the screens show for `O=C1C=C(O)c2cccc3cccc1c23`?
SENP8 block-1: 6; SENP7 inh: -3; SENP6 inh: 19; SENP1 inh: 45*; SENP8 block-2: 22; SENP1 conf: 66*; SENP1 kinetic: 42*

Results for CCn1nc(C)c(CN2CCC(n3nccc3NC(=O)Cc3ccccc3)CC2)c1C ?
SENP8 block-1: -8; SENP7 inh: 4; SENP6 inh: 8; SENP1 inh: 0; SENP8 block-2: 4

Results for O=C(NNc1c(Cl)cccc1Cl)c1cccs1 ?
SENP8 block-1: -10; SENP7 inh: 11; SENP6 inh: -11; SENP1 inh: -1; SENP8 block-2: 18

Results for CNc1nc(-c2ccc([N+](=O)[O-])cc2)cs1 ?
SENP8 block-1: -4; SENP7 inh: 10; SENP6 inh: 1; SENP1 inh: 44*; SENP8 block-2: 38; SENP1 conf: 13; SENP1 kinetic: 12
